Assay results from ChEMBL document CHEMBL1142097, “EthA, a common activator of thiocarbamide-containing drugs acting on different mycobacterial targets” (Antimicrob Agents Chemother, 2007).
≈ marks a conversion by molar mass, not a printed value. Calls of active or inactive are those of the source. The calls are words filed in the database; no cut-off is given here.

Experiments:
[1] = Antimycobacterial activity against Mycobacterium bovis BCG str. Pasteur 1173P2 overexpressing ethR gene; assay type: functional; conditions: Mycobacterium tuberculosis variant bovis BCG
In short: (§1)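 Agar MIC on Middlebrook 7H9 or 7H11 with OADC (ADC substituted for isoxyl-type drugs) plus graded drug levels; serial 10-fold dilutions of actively growing culture plated, incubated 37°C for 10–14 days; MIC = lowest concentration blocking 99% of growth. Recombinant Pasteur strains selected with 25 μg/ml kanamycin; ethR::hyg mutant carries a hygromycin-marked transposon in ethR.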

[2] = tested on: Mycobacterium tuberculosis; test: Antimycobacterial activity against Mycobacterium bovis BCG NCTC 5692; assay type: functional; conditions: Mycobacterium tuberculosis variant bovis BCG; in short: as §1
[3] = tested on: Mycobacterium tuberculosis; test: Antimycobacterial activity against Mycobacterium bovis BCG NCTC 5692 with ethR-knockout mutant; assay type: functional, variant bovis BCG; in short: as §1
[4] = Antimycobacterial activity against Mycobacterium bovis BCG str. Pasteur 1173P2 overexpressing ethA gene; assay type: functional; conditions: Mycobacterium tuberculosis variant bovis BCG; in short: as §1
[5] = tested on: Mycobacterium tuberculosis; test: Inhibition of mycolic acid synthesis in Mycobacterium bovis BCG NCTC 5692 with ethR-knockout mutant assessed as incorporation of [2-14C]acetate; assay type: functional, organism-based; conditions: variant bovis BCG
In short: (§2)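 Mid-log cultures in Sauton medium exposed to graded drug concentrations (μg/ml) for 16 h at 37°C, then pulsed with 1 μCi/ml [2-14C]acetate for 8 h at 37°C. Cells PBS-washed, hydrolysed with 15% tetrabutylammonium hydroxide at 100°C overnight, methylated with CH3I in CH2Cl2; fatty and mycolic acid methyl esters resolved by TLC and autoradiographed.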

[6] = tested on: Mycobacterium tuberculosis; test: Inhibition of oleic acid synthesis in Mycobacterium bovis BCG NCTC 5692 assessed as incorporation of [2-14C]acetate; assay type: functional, organism-based; conditions: variant bovis BCG; in short: as §2
[7] = tested on: Mycobacterium tuberculosis; test: Inhibition of mycolic acid synthesis in Mycobacterium bovis BCG NCTC 5692 assessed as incorporation of [2-14C]acetate; assay type: functional, organism-based; conditions: variant bovis BCG; in short: as §2
[8] = tested on: Mycobacterium tuberculosis; test: Inhibition of oleic acid synthesis in Mycobacterium bovis BCG NCTC 5692 with ethR-knockout mutant assessed as incorporation of [2-14C]acetate; assay type: functional, organism-based; conditions: variant bovis BCG; in short: as §2

| Structure (SMILES) | MIC [1] [µg/mL] | MIC [2] [µg/mL] | MIC [3] [µg/mL] | MIC [4] [µg/mL] | Activity [5] | Activity [6] | Activity [7] | Activity [8] |
| --- | --- | --- | --- | --- | --- | --- | --- | --- |
| NC(=S)N/N=C/c1cccnc1 [NICOTHIAZONE] | 75 (≈ 416 µM) | 25 (≈ 139 µM) | 5 (≈ 27.7 µM) | 10 (≈ 55.5 µM) |  |  |  |  |
| CCc1cc(C(N)=S)ccn1 [ETHIONAMIDE] | 10 (≈ 60.2 µM) | 5 (≈ 30.1 µM) | 0.5 (≈ 3.01 µM) | 0.25 (≈ 1.5 µM) | Active |  |  |  |
| CC(C)CCOc1ccc(NC(=S)Nc2ccc(OCCC(C)C)cc2)cc1 [TIOCARLIDE] | 0.25 (≈ 0.624 µM) | 1 (≈ 2.5 µM) | 0.5 (≈ 1.25 µM) | 0.1 (≈ 0.25 µM) |  | Active | Active | Active |
| COc1ccc(/C(C)=N/NC(N)=S)cc1 | 0.5 (≈ 2.24 µM) | 2.5 (≈ 11.2 µM) | 0.25 (≈ 1.12 µM) | 0.25 (≈ 1.12 µM) |  |  |  |  |
| CC(=O)Nc1ccc(/C=N/NC(N)=S)cc1 [AMITHIOZONE] | 2.5 (≈ 10.6 µM) | 2.5 (≈ 10.6 µM) | 0.25 (≈ 1.06 µM) | 0.25 (≈ 1.06 µM) | Active | inactive | Active |  |
| CC(C)CCSc1ccc(NC(=S)Nc2ccc(SCCC(C)C)cc2)cc1 | 40 (≈ 92.4 µM) | 25 (≈ 57.8 µM) | 2.5 (≈ 5.78 µM) | 5 (≈ 11.6 µM) | Active |  |  | Active |
